# Source: the EternaBench riboswitch data
# Test system: MS2 coat protein
# Experiment: apparent Kd, MS2 coat protein; higher = weaker binding; RNA-MaP array; FMN 200 µM where present
# How it was run: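 Two titrations, one without ligand and one with constant ligand, were run with SNAP-549-labelled MS2 coat protein from 0.7 or 1.5 nM, doubling to 3 µM. The targets were designs transcribed by stalled E. coli RNA polymerase on Illumina sequencing-chip clusters, in 100 mM Tris-HCl pH 7.5, 80 mM KCl, 4 mM MgCl2, BSA, DTT, yeast tRNA and Tween-20. The apparent Kd is the median of filtered per-cluster binding-curve fits, with green signal normalised to red-channel RNA signal and control-cluster median Fmax.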
# [1] = designed as: OFF switch for flavin mononucleotide, no ligand
# [2] = ligand present: flavin mononucleotide, designed as: OFF switch for flavin mononucleotide
# [3] = ligand present: flavin mononucleotide, designed as: ON switch for flavin mononucleotide
# [4] = designed as: ON switch for flavin mononucleotide, no ligand
Sequence,apparent Kd [1] [nM],apparent Kd [2] [nM],apparent Kd [3] [nM],apparent Kd [4] [nM]
UAAAUGUGAGGAUAUUCGAAUAACUCGGAGACGAGUUGUUCGGAGAAGGCACAUGAGGAUCACCCAUGUUCCUU,22.5,216,–,–
CGGAUGUCAGGAUAUCGUGCAUACAACGAAAGUUCUAUGUGCGAGAAGGGACAUGAGGAUCACCCAUGUUACGG,252,588,–,–
UCGAGGUCAGGAUAUACAUGAGGAUCACCCAUGUGGAAGUAAGGUAGGAGAAGAGUAGGUAGAAGGGACGAGAG,42.6,35.7,–,–
UUGUUGUAUGUAGGAUAUGCAUAUUAUUAUUAUGCAGAAGGACAUGAGGAUCACCCAUGUAUGUUAUUAUUAUGUGUUAUGUGU,44,71.5,–,–
CCAUAAAAGAUCCAAAAUUACAACAUGAGGAUCACCCAUGUGCAGGAUAUCGUGAAAGUAAAAUACGAGAAGGGCAAAAACUGC,440,454,–,–
UUAACAUGAGGAUCACCCAUGUAAAGAACGGUUAAUUAAAGUGAGGAUAUACAAAAUUUUAUAUUGUAGAAGGCACUGGGUACA,–,–,22.9,–
CCAUGCAUAGCGAUAUGAUCGAGAGAUCAUGUCGCUAAAUUUAGAAGGACAUGAGGAUCACCCAUGUAGGAUAUGGGAGCAUGC,–,–,17.8,58.4
AGCUGUGGCCGAGGAUAUCUAACUUCAAAUACCGACGUAUAGUCGGACAUGAGGAUCACCCAUGUAGAGAAGGCGGUCUCAGCA,16.1,26.7,–,–
AGGAAACAUGAGGAUCACCCAUGUAAAAGGUGGUUAGGAUAUGCAAAAAGAAAAAGAAAAGCAGAAGGGACAAGAA,–,–,635,561
GGACCGUGCAGAGUUCGCGGUCGGCAGGAUAUGACAUGAGGAUCACCCAUGUGAACUCCAUUGGGUCAGAAGGGCCACGACACA,19.8,78,–,–
GUAGCAUUGAGAGGAUAUCCAUACCGGAAACGGACAUGAGGAUCACCCAUGUCGCGAAAGCGGUGGGAGAAGGCUCUAUGCUAC,–,–,4.46,4.52
ACCUUACAUGAGGAUCACCCAUGUUAGGAUAUCUCGCUUGCGCAAUCACAGCACAAGCAGAGAAGGGACGCGGG,28.1,32.5,–,–
GGGAUGCUAGGAUAUACAUCGGGCUCCAGGAUGUUCCGGGAACAUGAGGAUCACCCAUGUAGAAGGAGCUAAAG,67.9,53.5,–,–
UGGUACAUGGGAGGAUAUCCUCAAGAACAUGAGGAUCACCCAUGUAAUUAUAAGCCGAAAGGCAUGGAGAAGGCCCAUGUACCU,–,–,16,66.4
AAGACUAGAGGAUAUACAUGAGGAUCACCCAUGUAACUGUCAGGUGACUGACGGAGAUGUAGAAGGCUAGUCAA,19.6,43.2,–,–
GGAGAACAUGAGGAUCACCCAUGUGGAUGGGCGCUAGGAUAUGCGAGAGGGUGAAGAGAAGCAGAAGGAGUGGAUA,–,–,142,141
UGUUGUAUUACAGGAUAUCUAGUAUUUUGAUUUAGAGAAGGGUAUUCACAUGAGGAUCACCCAUGUAUAUACGAGGAAGUUGUG,–,–,57.4,52.4
AAAGGUGAUUCAGGAUAUGUGUAGGAGGGCGGCGCAGAAGGGAAUCUAGCCCGACGUCAUACAUGAGGAUCACCCAUGUAUGCC,–,–,18.5,28.7
UGAUCGAAAGAUCAUAGAUUCUGCUAGGAUAUGCAGGAGUUGCGCUUUACAUGAGGAUCACCCAUGUAGAAGGAGUAGAGUCUA,6.77,8.88,–,–
AAGAAGUCAGGAUAUGCUGCUCGUCACUUGCGUGAUGAGUAGCAGAAGGGACAUGAGGAUCACCCAUGUAAAGG,164,356,–,–
ACCUCACAUGAGGAUCACCCAUGUUAGGAUAUCUCGAUGCUCCGCGGGCGGGAGCAUCAGAGAAGGAACGUGCA,20.1,21.8,–,–
CCAUCGUGUGUGAGGAUAUGCUGGUCCUUGGAUCAGCAGAAGGCACAUGAGGAUCACCCAUGUGAAAACGAUGG,17.9,56.4,–,–
GGUCGUCACAUGAACAUGAGGAUCACCCAUGUAACUAGACAUGAGGAUAUGGAUCCUAAUUGGAUCCAGAAGGCAUGGACGACC,–,–,31.2,203
GUCAGCUCGUGAGGAUAUACAUGUGCUGGAGACAGCACUAAAGUUUUCACAUGAGGAUCACCCAUGUAGAAGGCACGAGCUGAU,15.4,36,–,–

Sequence,apparent Kd [1] [nM],apparent Kd [2] [nM],apparent Kd [3] [nM],apparent Kd [4] [nM]
CAGUACUGAGGAUAUACAUGAGGAUCACCCAUGUAUCCUAGCUAGGAAACUAGCAAAAGUAGAAGGCAGUACUG,16,156,–,–
UUUAUGUCAGGAUAUUCGGAUAGGAAAACGAAAACCUAUCCGAAGAAGGGACAUGAGGAUCACCCAUGUAAAAA,217,151,–,–
CUAUCGAGGUAACUCGCUAUCACACCAGAAGGGACGGAGGCACAUGAGGAUCACCCAUGUCCUAGUCAGGAUAUGGGUGAGUAG,–,–,5.07,17.6
ACAUGAGGAUCACCCAUGUGGACAUAGGAUAUUGGUGAUCAGGCGUGUUAUACAGGAUAGGUCUGCGAGAAGGGUGUGCGUUGC,–,–,218,406
AGAGUGUCAGGAUAUCCUGCUGUGCGGAAUAUGUAUUCACGGGAGAAGGGACAUGAGGAUCACCCAUGUUUGAG,20.6,20.8,–,–
GGACAUGUCGUCUACAUGAGGAUCACCCAUGUCGAUAGACAUGAGGAUAUCGAUACAAAUUGUAUCGAGAAGGCAUGCAUGUCC,–,–,23,44.9
UUCCGGCGUGUAGGAUAUGGAUCCGAUUAGGAUCCAGAAGGACAUGAGGAUCACCCAUGUACAUGUAAACAGUCAUCACCGGAC,9.63,87.3,–,–
UUUAUAAAUUAGAAGGCGUGAUGAAUUACAAUAGACAUGAGGAUCACCCAUGUGUAUUCAUGUCAUGAGGAUAUAGUCAUAUAU,–,–,19.4,47.2
AUUCGACAUGAGGAUCACCCAUGUAAGGAUAUGAUAGUUCUGAUAAGGGCUAGCCUAUUCAGAAGGUACGUGGC,35.5,31.4,–,–
GUUGCUAUCGGAGGAUAUUCAUACCGGAAACGGACAUGAGGAUCACCCAUGUGCGGAAACGCUUGGGAGAAGGCCGAUAGCAAC,–,–,22.1,210
AACAAGUGAGGAUAUGAAAAUACAACAAACAAACAUCUACAUCAGAAGGCACAUGAGGAUCACCCAUGUUAAUC,20.9,23.2,–,–
UUGGACGUCGUAGGAAAUGUAGGAUAUUCCUACAUGAGGAUCACCCAUGUUGACAUGGAAGAAGGACAGAAGGACGAUGUCCAU,–,–,11,517
GUUUCGUGAGGAUAUGUGGCUUCGAUCGUGCGAAAGAGGCUACAGAAGGCACAUGAGGAUCACCCAUGUUCCUC,38.2,536,–,–
GGAUUACAUGAGGAUCACCCAUGUGAGGAUAUCGAUGUCCUCAAUGGAGUGCGGGACUCGAGAAGGCACUUGGA,338,168,–,–
ACUAUAUAUGAGAAGGUGAAGUGGAAACAUGAGGAUCACCCAUGUAAUACGAAGCGUAUUUUUAUCAAGGAUAUCAUAUAUAGA,–,–,8.02,10.2
UUAAAUCAUGUAGGAUAUGCAUGGCGAAGCUACGCAGAAGGACAUGAGGAUCACCCAUGUUAUAGCUACCCAGAACGGUGGCAA,75.5,267,–,–
ACAUGACAUGAGGAUCACCCAUGUGAGGAUAUGCGAAAAAAAUUUUUAAAAAAAAUUGGCAGAAGGCACAAAAU,121,139,–,–
UGUAUGGACAGAGGAUAUGCCGAUAGGAUCUACUAUCGAAGAAUCCUCACAUGAGGAUCACCCAUGUAGAAGGCUGUCCAUACU,25.3,150,–,–
AUGUGAGCAGGAUAUGCAGGUGUGCCGGAAGAAAGAAGAGGACAUGAGGAUCACCCAUGUAGAAGGGCUAGCCC,49,31.3,–,–
UGUGUGUGAGGAUAUACAUGAGGAUCACCCAUGUAGCGCGCGCGUAUUCGUGUGUGUUGUAGAAGGCGCGCGCG,33,30.5,–,–
UCGAGUCAUGAGAAGGGUUGAUGUUACAUGAGGAUCACCCAUGUCAUGGGCAGGAUAUCAUUGACACGACUGUACCUCUCUUAC,–,–,112,254
GCUCUGCGAGGAUAUACAUGAGGAUCACCCAUGUGCGAGUUACUUGUGAGGUCGGUUGGUAGAAGGCGCGGAGG,106,89.8,–,–
GUGCGGUAGGAGAAGGACGGAGGCUUCUUUUCAUACAUGAGGAUCACCCAUGUAGGAUAUCCUACCUCACGCGGCCUACUACAG,8.74,7.7,–,–
UGCAUGGUAGGAUAUACGGAGCAUUAGGGUUUGUUAUGUGGACAUGAGGAUCACCCAUGUAGAAGGGCCGUGCU,37.3,57.1,–,–
